Assay results published in ChEMBL document CHEMBL1131623, “Newly synthesized L-enantiomers of 3'-fluoro-modified beta-2'-deoxyribonucleoside 5'-triphosphates inhibit hepatitis B DNA polymerases but not the five cellular DNA polymerases alpha, beta, gamma, delta, and epsilon nor HIV-1 reverse transcriptase” (J Med Chem, 1998).

How the values were obtained:
Nucleic Acid = assay: Compound was evaluated for the inhibition of cellular DNA polymerase (epsilon); type: nucleic-acid assay; settings: Bos taurus
How it was run: (§1)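 Calf thymus pols δ and ε (0.05 unit), 30 min at 37 °C, in 50 mM Bis-Tris pH 6.5, 6 mM MgCl2, 1 mM DTT, 250 μg/mL BSA. Templates were 3.5 μM poly(dA)·oligo(dT)15 with 10 μM [3H]TTP, or activated DNA with [3H]dCTP for dCTP analogues. δ assays also received recombinant PCNA at 10 μg/mL.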

DNA polymerase beta = DNA polymerase beta (Homo sapiens, UniProt P06746); assay: Compound was evaluated for the inhibition of cellular DNA polymerase (beta)
How it was run: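 HeLa-derived pol β (0.25 unit), 15 min at 37 °C, in 50 mM Tris-HCl pH 8.7, 100 mM KCl, 10 mM MgCl2, 1 mM DTT, 0.4 mg/mL BSA. TTP analogues were tested on poly(dA)·oligo(dT)15 with [3H]TTP. dCTP analogues used activated DNA, [3H]dCTP and the other three dNTPs. Read-out was [3H] incorporation.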

[1] = Compound was evaluated for the inhibition of cellular DNA polymerase (delta); how it was run: as §1
[2] = target: Human immunodeficiency virus type 1 reverse transcriptase (Human immunodeficiency virus 1, UniProt Q72547); assay: Compound was evaluated for 50% inhibition of HIV-RT (HIV reverse transcriptase)
Hepatitis B virus = assay: Compound was evaluated for 50% inhibition of HBV polymerases (Hepatitis B virus); type: functional, organism-based
How it was run: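 Endogenous polymerase in virions pelleted from HBV- or DHBV-positive sera, resuspended in PBS and lysed with 2-mercaptoethanol/Nonidet P-40. Run 60 min at 37 °C in 50 mM Tris-HCl pH 8.1, 60 mM KCl, 40 mM MgCl2. Substrates were 100 μM each of the three unlabeled dNTPs plus 0.4 μM [3H]TTP or [3H]dCTP, chosen by analogue type.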

[3] = target: T1, DNA polymerase subunit gamma-1 (Homo sapiens, UniProt P54098); assay: Compound was evaluated for the inhibition of cellular DNA polymerase (gamma)
T1 sequence (P54098 whole entry): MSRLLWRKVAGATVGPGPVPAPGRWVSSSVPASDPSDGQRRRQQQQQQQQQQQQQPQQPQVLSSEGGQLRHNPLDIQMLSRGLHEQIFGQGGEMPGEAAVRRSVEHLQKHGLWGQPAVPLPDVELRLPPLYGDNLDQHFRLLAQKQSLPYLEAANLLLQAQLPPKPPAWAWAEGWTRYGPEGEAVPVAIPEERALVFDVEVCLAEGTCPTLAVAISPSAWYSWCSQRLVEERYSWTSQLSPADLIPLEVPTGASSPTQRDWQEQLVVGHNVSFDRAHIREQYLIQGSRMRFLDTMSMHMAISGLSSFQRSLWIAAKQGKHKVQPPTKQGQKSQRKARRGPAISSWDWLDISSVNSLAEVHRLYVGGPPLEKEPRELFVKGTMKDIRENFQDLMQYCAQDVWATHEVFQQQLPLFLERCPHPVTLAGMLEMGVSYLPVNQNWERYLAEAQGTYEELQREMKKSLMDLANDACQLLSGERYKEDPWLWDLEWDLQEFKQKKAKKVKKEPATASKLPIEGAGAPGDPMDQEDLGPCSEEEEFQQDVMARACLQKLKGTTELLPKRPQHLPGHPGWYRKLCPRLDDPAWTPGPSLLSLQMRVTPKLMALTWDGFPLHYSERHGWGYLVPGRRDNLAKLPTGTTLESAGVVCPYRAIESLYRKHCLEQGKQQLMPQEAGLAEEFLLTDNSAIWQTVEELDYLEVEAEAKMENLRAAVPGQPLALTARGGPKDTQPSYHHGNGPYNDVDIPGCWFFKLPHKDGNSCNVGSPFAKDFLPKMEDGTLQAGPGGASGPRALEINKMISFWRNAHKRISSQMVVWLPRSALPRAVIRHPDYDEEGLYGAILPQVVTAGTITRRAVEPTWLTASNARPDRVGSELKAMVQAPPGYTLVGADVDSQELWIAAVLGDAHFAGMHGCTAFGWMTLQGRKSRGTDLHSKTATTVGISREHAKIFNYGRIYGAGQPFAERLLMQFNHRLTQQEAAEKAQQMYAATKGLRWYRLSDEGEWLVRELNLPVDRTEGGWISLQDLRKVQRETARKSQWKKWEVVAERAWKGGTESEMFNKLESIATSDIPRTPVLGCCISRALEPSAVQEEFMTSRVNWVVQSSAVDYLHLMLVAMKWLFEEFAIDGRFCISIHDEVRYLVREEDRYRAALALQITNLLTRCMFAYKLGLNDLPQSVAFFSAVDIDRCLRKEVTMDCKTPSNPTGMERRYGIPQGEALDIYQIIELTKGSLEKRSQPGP

[4] = target: T2, DNA polymerase alpha catalytic subunit (Homo sapiens, UniProt P09884); assay: Compound was evaluated for the inhibition of cellular DNA polymerase (alpha)
T2 sequence (P09884 whole entry): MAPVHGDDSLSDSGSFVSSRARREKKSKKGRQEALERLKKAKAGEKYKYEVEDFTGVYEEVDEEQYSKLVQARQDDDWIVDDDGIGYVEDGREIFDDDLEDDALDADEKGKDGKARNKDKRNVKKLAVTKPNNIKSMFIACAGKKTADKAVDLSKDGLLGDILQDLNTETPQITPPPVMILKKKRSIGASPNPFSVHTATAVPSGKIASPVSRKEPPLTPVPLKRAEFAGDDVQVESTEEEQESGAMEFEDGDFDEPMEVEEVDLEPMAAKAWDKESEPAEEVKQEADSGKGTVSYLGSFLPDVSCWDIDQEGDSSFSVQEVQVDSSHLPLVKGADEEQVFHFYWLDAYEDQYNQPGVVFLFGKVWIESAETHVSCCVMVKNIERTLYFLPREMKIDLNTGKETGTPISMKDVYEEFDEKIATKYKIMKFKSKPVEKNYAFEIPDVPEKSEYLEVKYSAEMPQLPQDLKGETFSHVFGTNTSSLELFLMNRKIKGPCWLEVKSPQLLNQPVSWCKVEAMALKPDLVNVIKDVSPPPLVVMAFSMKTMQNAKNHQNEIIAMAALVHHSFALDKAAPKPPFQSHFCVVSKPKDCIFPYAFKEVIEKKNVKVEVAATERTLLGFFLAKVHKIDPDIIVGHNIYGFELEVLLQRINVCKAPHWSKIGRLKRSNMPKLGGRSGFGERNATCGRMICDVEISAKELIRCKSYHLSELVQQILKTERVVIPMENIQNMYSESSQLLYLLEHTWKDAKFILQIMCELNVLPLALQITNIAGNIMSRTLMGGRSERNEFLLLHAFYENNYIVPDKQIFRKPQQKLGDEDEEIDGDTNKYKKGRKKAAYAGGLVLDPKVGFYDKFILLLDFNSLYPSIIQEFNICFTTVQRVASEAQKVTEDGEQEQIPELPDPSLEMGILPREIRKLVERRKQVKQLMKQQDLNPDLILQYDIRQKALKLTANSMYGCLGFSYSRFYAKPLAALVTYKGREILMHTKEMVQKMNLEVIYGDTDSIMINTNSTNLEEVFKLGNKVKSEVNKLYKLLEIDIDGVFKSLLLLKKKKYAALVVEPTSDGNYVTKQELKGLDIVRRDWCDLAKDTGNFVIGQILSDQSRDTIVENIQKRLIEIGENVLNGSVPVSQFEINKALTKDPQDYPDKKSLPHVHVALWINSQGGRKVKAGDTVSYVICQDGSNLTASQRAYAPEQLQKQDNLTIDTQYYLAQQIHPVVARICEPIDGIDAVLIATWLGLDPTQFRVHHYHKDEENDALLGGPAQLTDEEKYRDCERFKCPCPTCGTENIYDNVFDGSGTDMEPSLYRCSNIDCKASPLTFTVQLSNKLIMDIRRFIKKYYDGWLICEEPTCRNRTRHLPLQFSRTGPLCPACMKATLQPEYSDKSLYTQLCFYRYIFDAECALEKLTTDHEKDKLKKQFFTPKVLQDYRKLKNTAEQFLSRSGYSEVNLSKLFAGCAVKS

Structure (SMILES) | IC50 (Nucleic Acid) [µM] | IC50 (DNA polymerase beta) [µM] | IC50 [1] [µM] | IC50 [2] [µM] | IC50 (Hepatitis B virus; Hepatitis B virus) [µM] | IC50 [3] [µM] | IC50 (Hepatitis B virus) [µM] | IC50 [4] [µM]
O=c1ccn([C@@H]2C[C@@H](F)[C@H](COP(=O)(O)OP(=O)(O)OP(=O)(O)O)O2)c(=O)[nH]1 (stereo in doubt) | > 100 | 3 | > 100 | 0.07 | 25 | 3.5 |  | 
Nc1ccn([C@@H]2C[C@@H](F)[C@H](COP(=O)(O)OP(=O)(O)OP(=O)(O)O)O2)c(=O)n1 (stereo in doubt) |  | 1 | > 100 | 0.5 |  | 2 | 0.5 | 
Cc1cn([C@@H]2C[C@@H](F)[C@H](COP(=O)(O)OP(=O)(O)OP(=O)(O)O)O2)c(=O)[nH]c1=O (stereo in doubt; 16) | > 100 | > 200 | > 200 | 100 | 0.25 | > 100 |  | 
Nc1ccn([C@@H]2C[C@@H](F)[C@H](COP(=O)(O)OP(=O)(O)OP(=O)(O)O)O2)c(=O)n1 (stereo in doubt; 18) | > 100 | > 100 | > 200 | > 100 |  | > 50 | 7 | 
Cc1cn([C@@H]2C[C@@H](F)[C@H](COP(=O)(O)OP(=O)(O)OP(=O)(O)O)O2)c(=O)nc1N (stereo in doubt) | > 100 | 1 | 100 | 0.6 |  | 0.5 | 0.03 | > 200
Cc1cn([C@@H]2C[C@@H](F)[C@H](COP(=O)(O)OP(=O)(O)OP(=O)(O)O)O2)c(=O)[nH]c1=O (stereo in doubt) |  | 2.2 |  | 0.05 |  | 1.5 | 0.15 | 
Cc1cn([C@@H]2C[C@@H](F)[C@H](COP(=O)(O)OP(=O)(O)OP(=O)(O)O)O2)c(=O)nc1N (stereo in doubt; 19) |  | > 200 | > 200 | > 100 |  | > 50 | 1.9 | > 200
O=c1ccn([C@@H]2C[C@@H](F)[C@H](COP(=O)(O)OP(=O)(O)OP(=O)(O)O)O2)c(=O)[nH]1 (stereo in doubt; 17) |  | > 100 | > 200 | > 200 |  | > 100 | 35 | 
